Source: PubChem BioAssay
This is a sample that favours compounds with a hit; in the whole collection about 1.9% have one here.
p-CIP stab down = p/CIP-EGFP fusion destabilizers, primary screen, fluorescence, F442A cells; decrease of EGFP signal, % at 10 µM; 0.01% of 290,000 active; Q05BA5; 16 h;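 active means EGFP signal decrease of at least 30% at 10 µM or well 3 SD below plate mean, unless failing retest; inactive means the rest, including hits failing retest or dose response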
Target sequence (Q05BA5 1-1403): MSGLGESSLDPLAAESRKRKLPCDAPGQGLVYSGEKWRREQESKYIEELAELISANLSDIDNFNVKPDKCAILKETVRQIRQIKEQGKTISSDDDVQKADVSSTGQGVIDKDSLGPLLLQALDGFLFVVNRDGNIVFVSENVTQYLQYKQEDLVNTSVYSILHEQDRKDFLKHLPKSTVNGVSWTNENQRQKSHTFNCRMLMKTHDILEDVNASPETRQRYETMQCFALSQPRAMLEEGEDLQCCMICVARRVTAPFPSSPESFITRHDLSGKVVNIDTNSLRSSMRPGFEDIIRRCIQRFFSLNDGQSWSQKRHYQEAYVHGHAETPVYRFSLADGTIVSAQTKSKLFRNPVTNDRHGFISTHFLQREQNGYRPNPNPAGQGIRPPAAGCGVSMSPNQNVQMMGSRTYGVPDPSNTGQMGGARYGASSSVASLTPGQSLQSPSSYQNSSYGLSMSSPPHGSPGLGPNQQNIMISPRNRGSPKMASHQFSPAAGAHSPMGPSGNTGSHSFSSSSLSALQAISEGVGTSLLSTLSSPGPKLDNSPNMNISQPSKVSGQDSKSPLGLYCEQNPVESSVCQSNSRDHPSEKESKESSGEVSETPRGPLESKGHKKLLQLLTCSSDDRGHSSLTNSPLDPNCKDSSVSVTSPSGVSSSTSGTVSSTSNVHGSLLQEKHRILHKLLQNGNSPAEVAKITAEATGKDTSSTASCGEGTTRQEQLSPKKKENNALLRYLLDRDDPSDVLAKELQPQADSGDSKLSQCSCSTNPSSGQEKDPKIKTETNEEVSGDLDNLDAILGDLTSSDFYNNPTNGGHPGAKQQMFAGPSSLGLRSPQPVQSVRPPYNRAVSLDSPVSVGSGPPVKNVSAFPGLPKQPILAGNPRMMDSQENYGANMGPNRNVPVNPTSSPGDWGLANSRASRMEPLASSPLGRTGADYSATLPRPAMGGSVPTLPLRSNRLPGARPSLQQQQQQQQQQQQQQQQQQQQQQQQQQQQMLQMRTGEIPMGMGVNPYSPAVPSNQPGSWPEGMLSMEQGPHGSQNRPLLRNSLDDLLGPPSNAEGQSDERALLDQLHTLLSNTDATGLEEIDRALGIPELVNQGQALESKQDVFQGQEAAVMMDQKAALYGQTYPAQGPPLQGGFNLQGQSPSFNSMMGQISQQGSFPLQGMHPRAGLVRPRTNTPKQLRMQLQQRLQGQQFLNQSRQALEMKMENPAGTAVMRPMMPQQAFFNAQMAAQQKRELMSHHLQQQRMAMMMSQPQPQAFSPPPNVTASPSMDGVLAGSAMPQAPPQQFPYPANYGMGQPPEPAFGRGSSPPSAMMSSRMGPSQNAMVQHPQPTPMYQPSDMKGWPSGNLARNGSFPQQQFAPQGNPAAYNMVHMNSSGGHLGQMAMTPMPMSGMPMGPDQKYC
T cell HTS = modulators of CD8 T cell-vesicle binding, primary screen, mouse 2C CD8+ T cells, flow cytometry | 2C CD8+ T cell-vesicle binding; stronger effect = lower value | response (vesicle binding), % at 7 µM | 0.068% of 330,000 active;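 active means response, share of CD8 T cells binding vesicles, and their 90th percentile fluorescence all below set limits, cut at about 80% in these data, passing the limit was not always enough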;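 further: values below 100% mean blocked vesicle binding to the CD8+ T cells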
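incubation = binding step 1.5 h, 37 °C, antibody labelling 20 min, ice | test system = 2C mouse CD8+ T cells | read-out basis = percent CD8+ FL2 mean versus row control | controls = Peptide-free naked vesicles (low) and QL9 vesicles with 0.7% DMSO vehicle (high) | detection = flow cytometry of vesicle-bound cells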
Fh CTSL1 inh = Fasciola hepatica cathepsin L1 inhibitors, primary screen, counter-screen for PFM18AAP inhibitor project, biochemical, QFRET, fluorogenic peptide substrate. recombinant F. hepatica cathepsin L1, Z-Leu-Arg-MCA fluorescence. inhibition, % at 5.96 µM. 0.49% of 300,000 active. AID 1906, 2009;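 active means inhibition above the mean of all tested compounds plus 3 SD, set per screening campaign, cut at about 17% in these data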;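 further: 0% = plate median of test compound wells and 100% = 1 µM Z-Phe-Ala-diazomethylketone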
IMP-1 inhibitor = IMP-1 metallo-beta-lactamase inhibitors, primary screen, biochemical, epi-absorbance readout, Pseudomonas aeruginosa enzyme; purified IMP-1, nitrocefin hydrolysis, epi-absorbance fluorescence; 0.45% of 290,000 active; AID 1556, 2009; inhibition, % at 5.6 µM;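 active means inhibition above the mean plus 3 SD of all compounds in the same screening run, cut at about 4.5% in these data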;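 further: 0% = IMP-1 with DMSO and 100% = DMSO wells lacking enzyme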
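System: Purified IMP-1 | Read-out basis: Percent enzyme inhibition | Controls: IMP-1 with DMSO as 0%, enzyme-free DMSO as 100% | Replicates: One well per compound | Doses: 5.6 µM nominal single concentration | Detection: Epi-absorbance fluorescence, 480 nm excitation, 530 nm emission | Incubation: 25 °C, 15 min preincubation, 25 min reaction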
VIM-2 inh = VIM-2 metallo-beta-lactamase inhibitors, primary screen, biochemical, epi-absorbance readout, Pseudomonas aeruginosa enzyme; 0.89% of 290,000 active; AID 1527, 2009; inhibition, % at 5.6 µM; purified VIM-2, nitrocefin hydrolysis, epi-absorbance fluorescence;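 active means inhibition above the mean of all tested compounds plus 3 SD, cutoff set per screening run, cut at about 7.5% in these data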;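 further: red hydrolysis product quenches plate fluorescence so inhibitors raise well fluorescence; 0% = enzyme with DMSO and 100% = DMSO without enzyme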
UBC9 SUMO inh = inhibitors of in vitro SUMOylation cascade, primary screen, biochemical, HTRF, uHTS | inhibition, % at 35 µM | HTRF SUMOylation assay, SAE1/SAE2 + UBC9 | 0.36% of 290,000 active; in the data active means inhibition above about 50%, passing the limit was not always enough
Starred values were filed as active, the others as inactive.

For COC(=O)C1=C(c2ccc(Cl)c(C(F)(F)F)c2)C[C@@H]2CC[C@H]1N2C(=O)N1CCC(C)CC1 the results were T cell HTS 632.
Screening CCCCn1c(NC(=O)c2ccco2)c(C(=O)OCC)c2nc3ccccc3nc21 returned p-CIP stab down -22, T cell HTS 698, Fh CTSL1 inh -7, IMP-1 inhibitor -1, VIM-2 inh 0 and UBC9 SUMO inh 103.
For CCn1c(O)c(C(=O)CC2NCCc3ccccc32)c(=O)n(CC)c1=S (stereo not drawn) the results were p-CIP stab down 6, T cell HTS 196, Fh CTSL1 inh 1, IMP-1 inhibitor 9.6*, VIM-2 inh 0 and UBC9 SUMO inh 3.
Screening CC(C)OCCCNC(=O)c1c(N)n(CC2CCCO2)c2nc3ccccc3nc12 (stereo not drawn) returned p-CIP stab down -23, T cell HTS 265, Fh CTSL1 inh 4, IMP-1 inhibitor -4, VIM-2 inh 2 and UBC9 SUMO inh 98*.
For CC1C2Cc3ccc(O)cc3[C@]1(C)CCN2CCc1ccccc1 (stereo partly drawn) the results were T cell HTS 170.
For COC(=O)C1=C(c2ccc(OCc3ccccc3)cc2)C[C@@H]2CC[C@H]1N2C(=O)NC1CCN(Cc2ccccc2)CC1 the results were T cell HTS 514.
Screening CCN(CC)c1ccc(/C=C/[N+](=O)[O-])cc1 returned p-CIP stab down -32, T cell HTS 521, Fh CTSL1 inh 2, IMP-1 inhibitor 6.5*, VIM-2 inh 3 and UBC9 SUMO inh -2.
For Nc1c(C(=O)NCc2ccco2)c2nc3ccccc3nc2n1Cc1ccc(F)cc1 the results were p-CIP stab down -6, T cell HTS 417, Fh CTSL1 inh -4, IMP-1 inhibitor 1, VIM-2 inh 0 and UBC9 SUMO inh 100*.
Screening CCCCn1c(N)c(C(=O)OCCOC)c2nc3ccccc3nc21 returned p-CIP stab down -9, T cell HTS 171, Fh CTSL1 inh 5, IMP-1 inhibitor -4, VIM-2 inh -1 and UBC9 SUMO inh 67*.
`Cc1cnc(-n2c(=S)[nH]c3ccccc3c2=O)s1` gave T cell HTS 352.
COC(=O)C1=C(c2cccc(Cl)c2)C[C@@H]2CC[C@H]1N2C(=O)N1CCCC1 was read as T cell HTS 376.
`CC(C)OC(=O)c1c(N)n(CC2CCCO2)c2nc3ccccc3nc12` (stereo not drawn) gave p-CIP stab down -1, T cell HTS 453, Fh CTSL1 inh 5, IMP-1 inhibitor -3, VIM-2 inh -3 and UBC9 SUMO inh 42.
`COc1ccc(-n2c(O)c(/C=C/C=Nc3ccccc3)c(=O)[nH]c2=O)cc1` gave p-CIP stab down -34, T cell HTS 291, Fh CTSL1 inh -1, IMP-1 inhibitor 9.4*, VIM-2 inh 5 and UBC9 SUMO inh -8.
COC(=O)C1=C(c2ccc(OC)c(OC)c2)C[C@@H]2CC[C@H]1N2C(=O)NCc1ccco1 was read as T cell HTS 167.
`Nc1cc2nc3ccccc3nc2cc1N` gave p-CIP stab down 2, T cell HTS 270, Fh CTSL1 inh 0, IMP-1 inhibitor -3, VIM-2 inh -2 and UBC9 SUMO inh 81*.
Screening COC(=O)c1nc(-c2ccc3c(n2)C(=O)C(N)=C(OC)C3=O)c(N)c(-c2ccc(OC)c(OC)c2O)c1C returned p-CIP stab down -2, T cell HTS 83, Fh CTSL1 inh 110*, IMP-1 inhibitor -4, VIM-2 inh -2 and UBC9 SUMO inh 49.
For Nc1c(C(=O)NCc2ccco2)c2nc3ccccc3nc2n1Cc1ccccc1 the results were p-CIP stab down -12, T cell HTS 90, Fh CTSL1 inh 4, IMP-1 inhibitor -2, VIM-2 inh -4 and UBC9 SUMO inh 101*.
`O=C(c1ccc2nc(-c3ccco3)c(-c3ccco3)nc2c1)N1CCC2(CC1)OCCO2` gave p-CIP stab down -1, T cell HTS 238, Fh CTSL1 inh 17* and UBC9 SUMO inh 37.
`C/C(=N\Nc1cccc2ccccc12)c1c(O)n(Cc2ccccc2)c(=O)[nH]c1=O` gave p-CIP stab down 0, T cell HTS 131, Fh CTSL1 inh -6, IMP-1 inhibitor 2, VIM-2 inh 2 and UBC9 SUMO inh 52*.
COC(=O)C1=C(c2ccc(F)cc2F)C[C@@H]2CC[C@H]1N2C(=O)NC1Cc2ccccc2C1 was read as T cell HTS 347.
C[C@@H]1CCC2[C@@H](C)C(=O)O[C@@H]3OC4(C)CCC1[C@@]23OO4 (stereo partly drawn) was read as T cell HTS 288.
For O=C(Cc1ccccc1F)N1CCN(CC(=O)N2CCCC2)CC1 the results were T cell HTS 352.
`CCCCOCCCn1c(N)c(C(=O)OCCOC)c2nc3ccccc3nc21` gave p-CIP stab down -4, T cell HTS 354, Fh CTSL1 inh 1, IMP-1 inhibitor -4, VIM-2 inh -3 and UBC9 SUMO inh 18.
`CCCCn1c(NS(=O)(=O)c2ccc(C)cc2)c(C(=O)OCC)c2nc3ccccc3nc21` gave p-CIP stab down -2, T cell HTS 232, Fh CTSL1 inh -8, IMP-1 inhibitor -2, VIM-2 inh -4 and UBC9 SUMO inh 99*.
C[C@]12CCC3C(CC[C@@H]4C[C@H](O)CC[C@]34C)C1CCC2=O (stereo partly drawn) was read as T cell HTS 306.
`CCCNC(=O)c1c(N)n(CC2CCCO2)c2nc3ccccc3nc12` (stereo not drawn) gave p-CIP stab down -5, T cell HTS 375, Fh CTSL1 inh 2, IMP-1 inhibitor 0, VIM-2 inh 2 and UBC9 SUMO inh 102*.
CCN(CC)CCO was read as T cell HTS 619.
For CCN1/C(=C\C=C\C2=[N+](CC)c3ccccc3C2(C)C)C(C)(C)c2ccccc21 the results were p-CIP stab down -672, T cell HTS inactive, Fh CTSL1 inh 2, IMP-1 inhibitor 5.5*, VIM-2 inh 5 and UBC9 SUMO inh 18.
COC(=O)C1=C(c2ccc(OC(F)(F)F)cc2)C[C@@H]2CC[C@H]1N2C(=O)NCc1cc(C)oc1C(F)(F)F was read as T cell HTS 315.
Screening O=c1[nH]c(=O)n(-c2ccccc2)c(O)c1/C=C/C=Nc1ccccc1 returned p-CIP stab down -74, T cell HTS 265, Fh CTSL1 inh 4, IMP-1 inhibitor 4, VIM-2 inh 3 and UBC9 SUMO inh 4.
